{"source": "BindingDB's records for doi:10.1016/j.bmc.2015.06.007", "about": "(Taipei Medical University, 2015)"}
{"molecular_target": "T1, Tumor necrosis factor ligand superfamily member 11 (Mus musculus, UniProt O35235)", "T1 sequence (O35235 whole entry)": "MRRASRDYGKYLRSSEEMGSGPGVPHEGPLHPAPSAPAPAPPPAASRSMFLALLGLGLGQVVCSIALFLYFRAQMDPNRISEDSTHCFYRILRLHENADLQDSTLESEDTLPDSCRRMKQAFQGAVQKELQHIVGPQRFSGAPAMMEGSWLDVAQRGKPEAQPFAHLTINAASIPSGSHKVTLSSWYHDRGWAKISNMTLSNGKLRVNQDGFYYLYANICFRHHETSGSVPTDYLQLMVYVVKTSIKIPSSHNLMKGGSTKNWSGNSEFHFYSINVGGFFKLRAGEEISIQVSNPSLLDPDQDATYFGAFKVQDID", "assay": "Inhibition of recombinant mouse RANKL-induced TRAP activity in mouse RAW264.7 cells using 4-nitrophenyl phosphate as TRAP substrate preincubated for 4 days followed by substrate addition measured after 15 mins by ELISA reader analysis", "method_in_brief": "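RAW264.7 cells (2 × 10⁴ per well) were cultured 4 days in α-MEM with 10% FBS, 2 mM L-glutamine and murine RANKL 100 ng/mL, with or without compound. Cells were lysed in 0.1% Triton X-100/50 mM Tris-HCl pH 7.2 on ice. They were incubated with 2 mg/mL 4-nitrophenyl phosphate in 0.09 M citrate for 15 min at 37 °C, stopped with 0.1 N NaOH, and read at 405 nm. Protein was measured by BCA.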", "units": {"IC50": "µM"}}
{"smiles": "O=c1oc2ccc(-c3ccc(F)cc3F)cc2c(=O)n1-c1cc(F)ccc1F", "IC50": 4.31}
{"smiles": "O=c1oc2ccc(-c3ccc(F)cc3F)cc2c(=O)n1-c1cccc(C(F)(F)F)c1", "IC50": 4.29}
{"smiles": "C#Cc1cccc(-n2c(=O)oc3ccc(-c4ccc(F)cc4F)cc3c2=O)c1", "IC50": 3.7}
{"smiles": "O=c1oc2ccccc2c(=O)n1-c1ccc(Cl)cc1F", "IC50": 10.6}
